Compounds with a hit are over-represented: about 4.9% of the library has one in this group of screens.
APP 5'UTR act – activates APP 5'UTR luciferase reporter; SH-SY5Y APP 5'UTR luciferase reporter, luminescence; zero percent = DMSO vehicle wells; activation, % at 2 µM; 1% of 190,000 active; AID 1276;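 active means activation above a set limit, based on mean plus 3 SD of controls, cut at about 140% in these data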
STAT3 inh – reduces IL-6 driven STAT3 reporter signal. AID 862. inhibition, % at 5.5 µM. U3A cells, IL-6 STAT3-luciferase reporter, luminescence; host cell line lacks STAT1. 0.89% of 190,000 active;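 active means inhibition above the mean inhibition across all screened compounds plus 3 SD, cut at about 44% in these data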;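 further: 0% = DMSO only wells and 100% = 100 µM nifuroxazide control wells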
NF-kB neuron act – NF-kB expression increase, human neuronal cells. NF-kB reporter expression; hits give high values. fold change at 12.5 µM. 1.6% of 190,000 active. AID 1239; in the data active means fold change above about 3.3
STAT1 activator – increases IFN-gamma driven STAT1 reporter signal | NIH 3T3 STAT1-luciferase reporter, luminescence; 100% = IFN-gamma alone, no compound | activation (% of control), % at 5.5 µM | 2.6% of 200,000 active | AID 932;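 active means activation above the screen-wide mean activation plus 3 SD, cut at about 130% in these data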;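 further: raw ratio to IFN-gamma control signal so 100% means no change and 0% no light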
STAT1 blocker – inhibitors of IFN-gamma induced STAT1 signaling; AID 920; inhibition, % at 5.5 µM; 0.35% of 200,000 active; NIH 3T3 STAT1-luciferase reporter, luminescence;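 active means inhibition above a set limit, the mean inhibition across all tested compounds plus 3 SD, cut at about 34% in these data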;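 further: 0% = IFN-gamma with DMSO and 100% = IFN-gamma with 300 µM nifuroxazide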
STAT3 act – STAT3 signaling activation. AID 871. activation (% of control), % at 5.6 µM. 0.91% of 190,000 active. U3A cells, IL-6 STAT3-luciferase reporter, luminescence; 100% = signal with IL-6 EC80 alone;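 active means activation above the screen-wide mean of compound activation plus 3 SD, cut at about 130% in these data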;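 further: 0% = background luminescence of wells with medium and substrate only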
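System – human U3A cells carrying STAT3-luciferase construct · Probe or stimulus – Interleukin-6, 33 ng/mL · Schedule – compound 1 h, then IL-6 6 h at 37 °C · Signal – luminescence from STAT3-driven luciferase reporter · Evaluation – percent of IL-6-only median luminescence · Benchmarks – IL-6-only high control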
Starred values were filed as active, the others as inactive; / = not tested or not shown.

SMILES	APP 5'UTR act	STAT3 inh	NF-kB neuron act	STAT1 activator	STAT1 blocker	STAT3 act
CC(=Nc1ccc(C)cc1C)c1sc2ccccc2c1O	154*	36	4.8*	143*	-48	71
COc1ccc(C(=O)c2ccc(CC(=O)O)s2)cc1	-10	23	0.95	80	21	86
CCN(CC)S(=O)(=O)c1ccc(C(=O)NCC(c2ccc(OC)cc2)N2CCOCC2)cc1 (configuration not stated)	21	-4	0.8	103	-5	104
Nc1ncnc(N2CCc3ccccc32)c1[N+](=O)[O-]	-28	10	0.95	85	17	98
CCOC(=O)c1c(N)sc(C(=O)Nc2ccccc2)c1C	222*	41	7.1*	106	-8	67
CCOc1ccc(NC(=O)Nc2cc(C)ccc2F)cc1	131	7	2.4	129*	-31	95
COC(=O)/C(=N\Nc1ccc(Cl)cc1)Sc1nnc(-c2ccc(OC)cc2)n1C	5	8	1.3	99	1	96
COc1cccc(-c2cn3nc(C)c(C)nc3n2)c1	141*	25	2.7	127	-30	83
Nc1ccc2oc(=O)c3ccccc3c2c1	39	-1	1.4	134*	-38	110
Cc1cccc(-c2nc3cc([N+](=O)[O-])ccc3o2)c1	82	19	3.5*	116	-19	87
CC(C)N=C1NN=C(c2cccs2)CS1	103	-7	3.5*	134*	-38	107
Nc1ccc2nc(-c3ccccc3)[nH]c2c1	57	-9	1.2	131*	-34	109
CCOC(=O)CS(=O)(=O)c1nc(-c2ccccc2)cc(C(F)(F)F)n1	-57	18	1.2	66	43*	88
Fc1ccccc1SCc1nnc(-c2ccccc2Br)o1	161*	20	7.2*	112	-15	86
CCN(CC)c1ccc(NC(=O)c2ccc(Br)o2)cc1	178*	-2	7*	133*	-33	108
c1ccc(-c2noc(-c3cccnc3)n2)nc1	75	20	1.8	129*	-30	85
Cc1ccc(/C=C2\Sc3ccccc3C2=O)s1	28	-8	5.5*	93	8	117
Cc1nn(C)c(C)c1/C=C/C(=O)c1cccs1	13	8	2.2	115	-16	96
Cc1ccc(NC(=O)Cc2cc(C(=O)O)c3ccccc3n2)c(C)c1	-12	7	4.6*	114	-16	98
Cc1ccccc1Nc1scc(-c2ccc(Cl)cc2)[n+]1-c1ccccc1C	0	16	0.92	101	-1	91
CC(C)(C)NC(=O)CSc1nc(O)cc(=O)[nH]1	-4	-7	1.2	96	4	106
COc1ccc(N(CC(=O)NCCC2=CCCCC2)S(=O)(=O)c2ccc(C)cc2)cc1	-6	-8	1.3	110	-12	114
CSc1ccc(/C=C(/NC(=O)c2ccc(C)cc2)C(=O)Nc2cccc(F)c2)cc1	11	5	1.2	97	3	94
CC1CCN(CCCOc2ccc(OCc3ccccc3)cc2)CC1	7	1	5.1*	109	-10	99
O=C(CC(=O)c1cc(Cl)ccc1O)c1ccccc1	58	-4	2	131*	-34	108
SMILES	APP 5'UTR act	STAT3 inh	NF-kB neuron act	STAT1 activator	STAT1 blocker	STAT3 act
CCCOC(=O)c1ccc(NC(=O)c2ccoc2C)cc1	115	-4	3.5*	141*	-44	103
Oc1ccc(Nc2nc(-c3ccc4ccccc4c3)cs2)cc1	-2	8	2.8	109	-9	95
CCCCNC(=S)Nc1cc([N+](=O)[O-])ccc1C	12	10	1.1	89	12	90
COc1ccc(C)cc1N(C(=O)c1cccc(F)c1)c1nc2ccccc2s1	3	-35	0.58	104	-5	134*
COC(=O)Nc1nc(-c2ccccc2)c(C(=O)c2ccc(Cl)cc2)s1	-9	5	1.4	100	0	96
O=C(c1ccc(COc2ccc3c(c2)CCC3)o1)N1CCN(c2ccccc2)CC1	1	-6	/	102	-2	109
CCC(=O)Nc1sc(C(=O)Nc2ccccc2F)c(C)c1C(=O)OC	66	17	1.1	131*	-36	89
CN(C)CCCNC(=O)C(=O)NCC1CCCO1 (configuration not stated)	4	28	1.1	99	1	83
N/C(=N\OC(=O)COc1ccc(Cl)cc1Br)c1cccnc1	87	2	2.9	146*	-54	104
O=C1CN(C(=O)c2ccc(Br)o2)C(c2ccccc2)c2cc(Cl)ccc2N1 (configuration not stated)	-8	-20	0.94	92	8	124
Nc1ccc(C(=O)Nc2nccs2)cc1	26	6	2.2	127	-31	97
CC(C)C(NC(=O)C1CCCCC1)C(=O)Nc1ccc2c(c1)OCCO2 (configuration not stated)	83	20	0.96	132*	-35	86
COc1ccc(NS(=O)(=O)c2cc(NC(=O)/C=C/c3ccccc3OC)ccc2N2CCCCC2)cc1	18	9	0.92	97	4	100
COc1cc(C=O)ccc1OCCCOc1ccc([N+](=O)[O-])cc1	-15	3	0.89	95	6	100
CCCCOc1ccc(-c2nc(-c3cccnc3)no2)cc1	175*	-4	5.2*	128	-29	107
Cc1ccc(C)c(NC(=O)c2cc3ccccn3n2)c1	125	9	3	134*	-39	97
O=C(c1cc2ccccc2[nH]1)N1CCOCC1	17	-39	1.2	98	2	135*
O=C(CSc1ccc(-c2ccncc2)nn1)N1CCN(c2ccccc2)CC1	13	16	0.92	101	-1	95
Clc1ccc(-n2nnc(-c3cccnc3Cl)n2)cn1	48	/	1.8	134*	-34	/
Oc1ccc(-c2nccc(-c3cccs3)n2)cc1	83	-47	2.9	141*	-46	140*
CC(C)c1ccc(/C=C/C(=O)O)cc1	1	/	/	/	/	/
CCN(CC)c1ccc2c(c1)OC(N)=C(C#N)C2c1cccnc1 (configuration not stated)	-94	0	3.5*	88	13	106
CC(C)NC(=O)CNc1ccc(C(F)(F)F)cc1[N+](=O)[O-]	-9	-2	0.94	104	-7	103
COc1ccc(OC)c(NC(=O)C(C)Oc2ccc(Br)cc2)c1 (configuration not stated)	-4	14	1.3	89	9	92
COc1cc(NC(=O)CSc2nc(C)c(C)c(C)n2)cc(OC)c1	9	-5	1.2	98	2	105

From PubChem BioAssay
